The source made the active and inactive calls.
How the values were obtained:
[1] = biological target: T1, Kappa-type opioid receptor (Homo sapiens, UniProt P41145); test: Agonist activity at human kappa opioid receptor expressed in CHO cells assessed as [35S]GTPgammaS binding by scintillation counting analysis relative to U69,593; format: functional, cell-based
How it was run: (§1)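 Human KOR or MOR in CHO cell membranes (50 µg protein), 3 h at 25 °C, pH 7.4 Tris buffer with 100 mM NaCl, 10 mM MgCl2, 1 mM EDTA, 1 mM DTT, 0.1% BSA, GDP 40 µM and [35S]GTP-γ-S 50 pM. Stimulation = (S−B)/B×100, with Emax relative to U69,593 (KOR) or DAMGO (MOR). Curves were ten points, ≥3 experiments pooled. Antagonist Ke was taken from the shift in standard agonist EC50.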

[2] = biological target: T1, Kappa-type opioid receptor; test: Agonist activity at human kappa opioid receptor expressed in CHO cells assessed as [35S]GTPgammaS binding by scintillation counting analysis; format: functional, cell-based; how it was run: as §1
Mu-type opioid receptor [3] = biological target: T2, Mu-type opioid receptor (Homo sapiens, UniProt P35372); test: Agonist activity at human mu opioid receptor expressed in CHO cells assessed as [35S]GTPgammaS binding by scintillation counting analysis relative to DAMGO; format: functional, cell-based; how it was run: as §1
Mu-type opioid receptor [4] = biological target: T2, Mu-type opioid receptor; test: Agonist activity at human mu opioid receptor expressed in CHO cells assessed as [35S]GTPgammaS binding by scintillation counting analysis; format: functional, cell-based; how it was run: as §1
[5] = Agonist activity at delta opioid receptor expressed in rat/mouse NG108-15 cells assessed as [35S]GTPgammaS binding by scintillation counting analysis relative to DADLE; format: functional, cell-based
How it was run: as §1, with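 “NG108-15” for “Human KOR or MOR in CHO”, “pM. Nonspecific binding with 40 µM GTP-γ-S; filtration and scintillation counting.” for “pM.”, “DADLE.” for “U69,593 (KOR) or DAMGO (MOR).”, “pooled.” for “pooled. Antagonist”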

[6] = tested on: Delta-type opioid receptor; test: Antagonist activity at delta opioid receptor expressed in rat/mouse NG108-15 cells assessed as [35S]GTPgammaS binding by scintillation counting analysis; format: functional, cell-based
How it was run: as §1, with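 “NG108-15” for “Human KOR or MOR in CHO”, “pM. Nonspecific binding with 40 µM GTP-γ-S; filtration and scintillation counting.” for “pM.”, “DADLE.” for “U69,593 (KOR) or DAMGO (MOR).”, “pooled.” for “pooled. Antagonist”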

Homo sapiens [7] = species on record: Homo sapiens; test: Selectivity ratio of Ki for human kappa opioid receptor to Ki for human delta opioid receptor
Homo sapiens [8] = species on record: Homo sapiens; test: Selectivity ratio of Ki for human mu opioid receptor to Ki for human delta opioid receptor
[9] = biological target: T1, Kappa-type opioid receptor; test: Displacement of [3H]U69,593 from human kappa opioid receptor expressed in CHO cells by scintillation counting analysis; format: cell-based
Mu-type opioid receptor [10] = biological target: T2, Mu-type opioid receptor; test: Displacement of [3H]DAMGO from human mu opioid receptor expressed in CHO cells by scintillation counting analysis; format: cell-based
[11] = biological target: T3, Delta-type opioid receptor (Homo sapiens, UniProt P41143); test: Displacement of [3H]DADLE from human delta opioid receptor expressed in CHO cells by scintillation counting analysis; format: cell-based
Mu-type opioid receptor [12] = biological target: T2, Mu-type opioid receptor; test: Agonist activity at human mu opioid receptor expressed in CHO cells assessed as [35S]GTPgammaS binding at 10 uM by scintillation counting analysis; format: functional, cell-based; how it was run: as §1
[13] = tested on: Delta-type opioid receptor; test: Agonist activity at delta opioid receptor expressed in rat/mouse NG108-15 cells assessed as [35S]GTPgammaS binding at 10 uM by scintillation counting analysis; format: functional, cell-based
How it was run: as §1, with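 “NG108-15” for “Human KOR or MOR in CHO”, “pM. Nonspecific binding with 40 µM GTP-γ-S; filtration and scintillation counting.” for “pM.”, “DADLE.” for “U69,593 (KOR) or DAMGO (MOR).”, “pooled.” for “pooled. Antagonist”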

Mus musculus [14] = test: Antinociceptive activity in icv dosed ICR mouse assessed as warm-water tail-withdrawal latency by tail flick assay in presence of naloxone; format: functional, organism-based
Mus musculus [15] = test: Antinociceptive activity in ICR mouse assessed as warm-water tail-withdrawal latency at 10 nmol, icv by tail flick assay; format: functional
How it was run: (§2)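 Male ICR mice dosed i.c.v. in 5 µL (test compounds in 100% DMSO, morphine in water) under light ether anaesthesia. Tail withdrawal from 55 °C water, 10 s cutoff, tested 10–180 min post-injection. %MPE computed against pre-drug baseline. A50 with 95% confidence limits by linear regression at time of peak effect.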

Mus musculus [16] = test: Antinociceptive activity in icv dosed ICR mouse assessed as warm-water tail-withdrawal latency by tail flick assay; format: functional; how it was run: as §2
[17] = biological target: T1, Kappa-type opioid receptor; test: Agonist activity at human kappa opioid receptor expressed in CHO cells assessed as [35S]GTPgammaS binding at 10 uM by scintillation counting analysis; format: functional, cell-based; how it was run: as §1
[18] = biological target: T1, Kappa-type opioid receptor; test: Binding affinity to kappa opioid receptor by radioligand binding assay
Mu-type opioid receptor [19] = biological target: T2, Mu-type opioid receptor; test: Binding affinity to mu opioid receptor by radioligand binding assay
[20] = biological target: T3, Delta-type opioid receptor; test: Binding affinity to delta opioid receptor by radioligand binding assay
How it was run: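 Membranes from CHO cells stably expressing human DOR; [³H]DADLE at ~2 nM, displaced by 10 drug concentrations. Incubated 2 h at 25 °C in 50 mM Tris-HCl pH 7.4 with protease inhibitors, ~30 µg protein; triplicates; filtration and scintillation counting. Nonspecific binding defined with 20 µM levallorphan. Three experiments pooled and fitted for IC50.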

Mus musculus [21] = test: Antinociceptive activity in ICR mouse assessed as warm-water tail-withdrawal latency at 1 nmol, icv by tail flick assay; format: functional; how it was run: as §2
Mus musculus [22] = test: Antinociceptive activity in icv dosed ICR mouse assessed as warm-water tail-withdrawal latency administered bid for 3 days; format: functional
CHO [23] = test: Activity at human MOR/mouse DOR expressed in CHO cells assessed as increase in forskolin-stimulated cAMP accumulation at 30 nM after drug exposure for 20 hrs followed by washout in the presence of naloxone; format: functional, cell-based
How it was run: (§3)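 MOR/DOR co-expressing CHO cells (mouse N-cMyc DOR + human MOR) exposed 20 h to drug, then washed three times with serum-free medium and preincubated 20 min at 37 °C with IBMX 500 µM. Then 10 min at 37 °C with forskolin 100 µM/IBMX 500 µM, with or without 10 µM naloxone. Read-out was cAMP by [3H]cAMP–protein kinase binding against a standard curve. Mean of n=3.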

CHO [24] = test: Activity at human MOR/mouse DOR expressed in CHO cells assessed as increase in forskolin-stimulated cAMP accumulation at 30 nM after drug exposure for 20 hrs followed by washout; format: functional, cell-based; how it was run: as §3
[25] = Activity at human MOR/mouse DOR expressed in CHO cells assessed as inhibition of DAMGO-mediated forskolin-stimulated cAMP accumulation at 30 nM after 20 hrs by scintillation counting analysis; format: functional
How it was run: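 CHO cells stably co-expressing human MOR and cMyc-tagged mouse DOR were pretreated 20 h with 30 nM drug or medium, then washed. They were preincubated 20 min with 500 µM IBMX, then given 15 min with IBMX, 100 µM forskolin and graded DAMGO at 37 °C. cAMP was measured by [3H]cAMP–protein kinase binding against a standard curve.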

T3 sequence (P41143 whole entry): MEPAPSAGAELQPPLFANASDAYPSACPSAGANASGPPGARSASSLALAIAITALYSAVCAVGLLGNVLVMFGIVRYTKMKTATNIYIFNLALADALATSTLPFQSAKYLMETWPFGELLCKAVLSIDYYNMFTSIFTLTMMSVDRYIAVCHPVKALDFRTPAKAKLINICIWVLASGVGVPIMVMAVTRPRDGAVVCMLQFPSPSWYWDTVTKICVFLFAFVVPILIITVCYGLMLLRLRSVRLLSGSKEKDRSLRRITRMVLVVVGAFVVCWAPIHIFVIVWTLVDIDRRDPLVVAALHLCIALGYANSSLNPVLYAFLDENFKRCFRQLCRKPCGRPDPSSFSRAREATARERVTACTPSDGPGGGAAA
T2 sequence (P35372 whole entry): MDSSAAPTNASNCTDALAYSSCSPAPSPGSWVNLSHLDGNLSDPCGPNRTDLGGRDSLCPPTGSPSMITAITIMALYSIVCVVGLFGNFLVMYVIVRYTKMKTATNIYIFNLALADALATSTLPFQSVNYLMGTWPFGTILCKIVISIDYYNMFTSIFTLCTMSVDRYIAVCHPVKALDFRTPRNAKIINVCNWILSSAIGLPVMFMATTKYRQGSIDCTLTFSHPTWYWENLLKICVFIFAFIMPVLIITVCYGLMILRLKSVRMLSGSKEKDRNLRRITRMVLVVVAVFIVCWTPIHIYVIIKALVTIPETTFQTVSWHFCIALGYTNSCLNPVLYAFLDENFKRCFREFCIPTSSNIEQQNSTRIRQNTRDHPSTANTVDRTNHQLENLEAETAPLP
T1 sequence (P41145 whole entry): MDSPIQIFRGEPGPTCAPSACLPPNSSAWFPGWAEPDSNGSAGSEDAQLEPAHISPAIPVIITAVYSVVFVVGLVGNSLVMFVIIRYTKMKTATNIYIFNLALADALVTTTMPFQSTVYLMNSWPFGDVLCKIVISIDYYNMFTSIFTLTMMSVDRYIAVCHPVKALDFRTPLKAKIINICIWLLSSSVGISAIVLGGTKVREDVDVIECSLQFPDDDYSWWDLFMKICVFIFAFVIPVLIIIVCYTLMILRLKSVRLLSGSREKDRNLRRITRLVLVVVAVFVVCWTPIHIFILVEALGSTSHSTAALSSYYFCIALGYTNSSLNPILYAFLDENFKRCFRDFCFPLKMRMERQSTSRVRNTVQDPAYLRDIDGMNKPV

Row | SMILES | Emax [1] [%] | EC50 [2] [nM] | Emax (Mu-type opioid receptor [3]) [%] | EC50 (Mu-type opioid receptor [4]) [nM] | Ke [6] [nM] | Ratio Ki (Homo sapiens [7]) | Ratio Ki (Homo sapiens [8]) | Ki [9] [nM] | Ki (Mu-type opioid receptor [10]) [nM] | Ki [11] [nM] | Activity (Mu-type opioid receptor [12]) | Activity [13] | further results
1 | CN1CC[C@]23c4c5ccc(O)c4O[C@H]2c2ncc(-c4ccc(Cl)cc4)cc2C[C@@]3(OCc2ccccc2)[C@H]1C5 | 32 | 215 | 119 | 301 | 4.54 | 28 | 2.6 | 49 | 4.69 | 1.78 |  |  | Emax [5]: 52%
2 | O=C(Cc1ccccc1)O[C@@]12Cc3cc(-c4ccc(Cl)cc4)cnc3[C@@H]3Oc4c(O)ccc5c4[C@@]31CCN(CC1CC1)[C@@H]2C5 | 34 | 26 |  |  | 0.37 | 2.3 | 0.78 | 3.1 | 1.04 | 1.33 | inactive | inactive | 
3 | CO[C@@]12Cc3cc(-c4ccc(Cl)cc4)cnc3[C@@H]3Oc4c(O)ccc5c4[C@@]31CCN(C)[C@@H]2C5 | 36 | 633 | 118 | 379 | 1.6 | 17 | 4.8 | 28 | 7.89 | 1.63 |  | inactive | Activity (Mus musculus [14]): inactive; %max (Mus musculus [15]): 98%; A50 (Mus musculus [16]): 1.44 nmol; Activity (Mus musculus [16]): Dose-dependent effect
4 | CN1CC[C@]23c4c5ccc(O)c4O[C@H]2c2ncc(-c4ccc(Cl)cc4)cc2C[C@@]3(OC(=O)c2ccccc2)[C@H]1C5 |  |  | 55 | 4620 | 45 | 6.6 | 4.9 | 112 | 84 | 17 |  | inactive | Activity [17]: inactive
5 | CN1CC[C@]23c4c5ccc(O)c4O[C@H]2c2ncc(-c4ccc(Cl)cc4)cc2C[C@@]3(OC(=O)CCc2ccccc2)[C@H]1C5 | 16 | 136 | 105 | 48 | 1.64 | 4.6 | 0.98 | 4.41 | 0.94 | 0.96 |  |  | Emax [5]: 59%
6 | O=C(O[C@@]12Cc3cc(-c4ccc(Cl)cc4)cnc3[C@@H]3Oc4c(O)ccc5c4[C@@]31CCN(CC1CC1)[C@@H]2C5)c1ccccc1 |  |  |  |  | 218 | 1.3 | 2.2 | 117 | 192 | 87 | inactive | inactive | Activity [17]: inactive
7 | CN1CC[C@]23c4c5ccc(O)c4O[C@H]2c2ncc(-c4ccc(Cl)cc4)cc2C[C@@]3(OC(=O)Cc2ccccc2)[C@H]1C5 | 36 | 109 | 122 | 87 | 3.38 | 18 | 1.5 | 17 | 1.43 | 0.97 |  |  | Emax [5]: 27%
8 | Oc1ccc2c3c1O[C@H]1c4ncc(-c5ccc(Cl)cc5)cc4C[C@@]4(O)[C@@H](C2)N(CC2CC2)CC[C@]314 |  |  |  |  |  |  |  |  |  |  |  |  | Ki [18]: 20 nM; Ki (Mu-type opioid receptor [19]): 51 nM; Ki [20]: 2.2 nM
9 | CN1CC[C@]23c4c5ccc(O)c4O[C@H]2c2ncc(-c4ccc(Cl)cc4)cc2C[C@@]3(OC/C=C/c2ccccc2)[C@H]1C5 |  |  | 130 | 4.27 |  | 1.4 | 0.36 | 1.55 | 0.41 | 1.14 |  |  | Activity (Mus musculus [14]): inactive; %max (Mus musculus [21]): 91%; A50 (Mus musculus [16]): 0.23 nmol; Activity (Mus musculus [16]): Dose-dependent effect; Emax [5]: 84%
10 | O=C(CCc1ccccc1)O[C@@]12Cc3cc(-c4ccc(Cl)cc4)cnc3[C@@H]3Oc4c(O)ccc5c4[C@@]31CCN(CC1CC1)[C@@H]2C5 | 25 | 13 |  |  | 1.86 | 2.9 | 0.62 | 12 | 2.58 | 4.13 | inactive | inactive | 
11 | Oc1ccc2c3c1O[C@H]1c4ncc(-c5ccc(Cl)cc5)cc4C[C@@]4(OCc5ccccc5)[C@@H](C2)N(CC2CC2)CC[C@]314 | 15 | 27 |  |  | 0.64 | 2.8 | 4.4 | 5.33 | 8.42 | 1.91 | inactive | inactive | 
12 | Oc1ccc2c3c1O[C@H]1c4ncc(-c5ccc(Cl)cc5)cc4C[C@@]4(OCCCc5ccccc5)[C@@H](C2)N(CC2CC2)CC[C@]314 |  |  | 72 |  | 0.091 |  |  |  |  |  |  | inactive | A50 (Mus musculus [22]): 2.78 nmol; Activity (CHO [23]): inactive; Activity [17]: inactive; Activity (Mus musculus [14]): inactive; %max (Mus musculus [21]): 75%; A50 (Mus musculus [16]): 0.35 nmol; Activity (Mus musculus [16]): Dose-dependent effect; Activity (CHO [24]): inactive; Emax at 0.03 µM [25]: 40%
13 | Oc1ccc2c3c1O[C@H]1c4ncc(-c5ccc(Cl)cc5)cc4C=C4[C@@H](C2)N(CC2CC2)CC[C@]431 |  |  |  |  | 0.58 | 2.2 | 4.8 | 5.97 | 13 | 2.71 | inactive | inactive | Activity [17]: inactive
14 | Oc1ccc2c3c1O[C@H]1c4ncc(-c5ccc(Cl)cc5)cc4C[C@@]4(OC/C=C/c5ccccc5)[C@@H](C2)N(CC2CC2)CC[C@]314 |  |  |  |  |  | 0.89 | 0.81 | 3.31 | 3.03 | 3.74 | inactive | inactive | 
15 | CN1CC[C@]23c4c5ccc(O)c4O[C@H]2c2ncc(-c4ccc(Cl)cc4)cc2C[C@@]3(O)[C@H]1C5 |  |  |  |  |  |  |  |  |  |  |  |  | Ki [18]: 468 nM; Ki (Mu-type opioid receptor [19]): 230 nM; Ki [20]: 3.9 nM
16 | CO[C@@]12Cc3cc(-c4ccc(Cl)cc4)cnc3[C@@H]3Oc4c(O)ccc5c4[C@@]31CCN(CC1CC1)[C@@H]2C5 |  |  |  |  |  | 2.8 | 22 | 5.37 | 41.9 | 1.95 | inactive | inactive | 

— ChEMBL document CHEMBL2177065, “14-Alkoxy- and 14-acyloxypyridomorphinans: μ agonist/δ antagonist opioid analgesics with diminished tolerance and dependence side effects” (J Med Chem, 2012)
